Active and inactive are the calls of the source. The rule behind the calls is not given here.
Key:
[1] = target: Receptor tyrosine-protein kinase erbB-2 (Homo sapiens) (UniProt P04626); assay: Inhibition of ERBB2 (unknown origin) transfected in mouse Ba/F3 cells at 5 uM after 24 hrs; format: cell-based; conditions: BaF3
In short: (§1)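 Kinase specificity panel: each Ba/F3 line transformed with one of 24 tyrosine kinases depends on that kinase to grow. Cells were given compound at 1 or 5 µM for 24 h, with DMSO as comparator. Percentage growth was read by ATP-lite luminescence and reported as mean ± SEM.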

[2] = target: Epidermal growth factor receptor (Homo sapiens) (UniProt P00533); assay: Inhibition of EGFR (unknown origin) transfected in mouse Ba/F3 cells at 5 uM after 24 hrs; format: cell-based; conditions: BaF3; in short: as §1
[3] = Cytotoxicity against mouse BA/F3 cells transfected with FLT3-ITD after 24 hrs by plate reader analysis in presence of IL3; conditions: BaF3, 24 h
[4] = system: BaF3; assay: Cytotoxicity against mouse BA/F3 cells transfected with FLT3-ITD-F691l at 1 uM after 24 hrs by plate reader analysis; format: functional, cell-based
[5] = target: Tyrosine-protein kinase SYK (Homo sapiens) (UniProt P43405); assay: Inhibition of SYK (unknown origin) transfected in mouse Ba/F3 cells at 5 uM after 24 hrs; format: cell-based; conditions: BaF3
[6] = target: Tyrosine-protein kinase Fyn (Homo sapiens) (UniProt P06241); assay: Inhibition of FYN (unknown origin) transfected in mouse Ba/F3 cells at 5 uM after 24 hrs; format: cell-based; conditions: BaF3; in short: as §1
[7] = target: T1, Receptor-type tyrosine-protein kinase FLT3 (Mus musculus) (UniProt Q00342); assay: Inhibition of FLT3 phosphorylation in mouse Ba/F3 cells transfected with FLT3-ITD cells at 500 nM after 90 mins by Western blot analysis; format: cell-based; conditions: BaF3
T1 sequence (whole entry): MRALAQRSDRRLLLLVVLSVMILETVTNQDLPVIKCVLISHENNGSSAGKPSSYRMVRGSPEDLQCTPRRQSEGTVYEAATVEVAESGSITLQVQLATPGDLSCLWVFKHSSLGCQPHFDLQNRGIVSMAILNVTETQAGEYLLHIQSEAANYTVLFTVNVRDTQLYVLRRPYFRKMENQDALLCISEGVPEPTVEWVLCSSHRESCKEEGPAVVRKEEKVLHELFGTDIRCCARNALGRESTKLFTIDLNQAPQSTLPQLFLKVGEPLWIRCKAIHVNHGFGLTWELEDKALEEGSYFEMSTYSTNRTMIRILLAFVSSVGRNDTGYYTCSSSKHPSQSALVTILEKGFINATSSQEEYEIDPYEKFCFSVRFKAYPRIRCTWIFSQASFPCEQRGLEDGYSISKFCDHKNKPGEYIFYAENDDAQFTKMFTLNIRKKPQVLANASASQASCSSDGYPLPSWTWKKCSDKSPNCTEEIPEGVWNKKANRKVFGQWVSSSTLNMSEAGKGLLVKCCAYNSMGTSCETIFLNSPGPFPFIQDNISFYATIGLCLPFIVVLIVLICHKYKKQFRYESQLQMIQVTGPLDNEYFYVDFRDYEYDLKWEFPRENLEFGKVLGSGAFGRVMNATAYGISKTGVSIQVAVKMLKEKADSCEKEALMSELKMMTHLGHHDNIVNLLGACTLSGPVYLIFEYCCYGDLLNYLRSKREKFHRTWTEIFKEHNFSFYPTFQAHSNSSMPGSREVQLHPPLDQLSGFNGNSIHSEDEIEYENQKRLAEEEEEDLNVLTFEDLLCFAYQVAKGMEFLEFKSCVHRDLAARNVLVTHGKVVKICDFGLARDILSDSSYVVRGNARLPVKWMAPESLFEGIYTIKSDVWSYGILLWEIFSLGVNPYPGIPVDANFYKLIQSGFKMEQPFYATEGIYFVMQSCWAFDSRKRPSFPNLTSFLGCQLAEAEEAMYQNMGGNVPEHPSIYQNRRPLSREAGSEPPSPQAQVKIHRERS
In short: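 Ba/F3-FLT3-ITD cells were treated for 90 min with increasing doses. They were lysed in buffer with 1 mM NaVO4 and protease inhibitors, then reduced and run on Bis-Tris 4–12% gels for Western blot. Phospho-FLT3 and phospho-STAT5 were detected, with total FLT3 and STAT5 as loading controls.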

[8] = target: Ephrin type-A receptor 7 (Homo sapiens) (UniProt Q15375); assay: Inhibition of EPHA7 (unknown origin) transfected in mouse Ba/F3 cells at 1 uM after 24 hrs; format: cell-based; conditions: BaF3; in short: as §1
[9] = target: Proto-oncogene tyrosine-protein kinase Src (Homo sapiens) (UniProt P12931); assay: Inhibition of SRC (unknown origin) transfected in mouse Ba/F3 cells at 1 uM after 24 hrs; format: cell-based; conditions: BaF3
[10] = target: T2, Tyrosine-protein kinase receptor TYRO3 (Homo sapiens) (UniProt Q06418); assay: Inhibition of TYRO3 (unknown origin) transfected in mouse Ba/F3 cells at 1 uM after 24 hrs; format: cell-based; conditions: BaF3
T2 sequence (whole entry): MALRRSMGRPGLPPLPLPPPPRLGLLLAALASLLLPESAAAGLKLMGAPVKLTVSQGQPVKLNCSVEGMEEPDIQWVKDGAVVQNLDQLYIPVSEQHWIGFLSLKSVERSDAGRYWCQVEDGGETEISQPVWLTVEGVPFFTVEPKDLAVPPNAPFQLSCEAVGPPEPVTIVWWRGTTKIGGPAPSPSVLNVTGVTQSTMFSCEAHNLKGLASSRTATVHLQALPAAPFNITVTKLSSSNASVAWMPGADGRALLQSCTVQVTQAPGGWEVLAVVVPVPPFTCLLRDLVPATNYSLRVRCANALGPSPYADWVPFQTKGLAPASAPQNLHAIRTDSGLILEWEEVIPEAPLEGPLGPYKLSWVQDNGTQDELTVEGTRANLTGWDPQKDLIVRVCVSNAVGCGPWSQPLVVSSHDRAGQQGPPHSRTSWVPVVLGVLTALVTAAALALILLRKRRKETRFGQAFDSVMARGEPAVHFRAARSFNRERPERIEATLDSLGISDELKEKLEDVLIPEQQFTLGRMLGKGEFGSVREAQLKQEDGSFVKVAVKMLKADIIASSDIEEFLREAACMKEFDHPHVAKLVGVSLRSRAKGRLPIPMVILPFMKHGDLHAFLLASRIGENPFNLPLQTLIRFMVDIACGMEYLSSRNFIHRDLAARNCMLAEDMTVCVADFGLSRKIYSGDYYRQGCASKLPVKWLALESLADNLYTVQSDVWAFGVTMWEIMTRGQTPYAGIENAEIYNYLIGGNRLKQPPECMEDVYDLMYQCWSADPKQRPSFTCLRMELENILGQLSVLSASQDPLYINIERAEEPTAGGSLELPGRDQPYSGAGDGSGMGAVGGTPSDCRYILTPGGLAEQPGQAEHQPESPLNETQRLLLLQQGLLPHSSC

[11] = target: Tyrosine-protein kinase SYK (Homo sapiens) (UniProt P43405); assay: Inhibition of SYK (unknown origin) transfected in mouse Ba/F3 cells at 1 uM after 24 hrs; format: cell-based; conditions: BaF3

Sequence of Ephrin type-A receptor 7 (Homo sapiens) (Q15375 28-998 limits assumed): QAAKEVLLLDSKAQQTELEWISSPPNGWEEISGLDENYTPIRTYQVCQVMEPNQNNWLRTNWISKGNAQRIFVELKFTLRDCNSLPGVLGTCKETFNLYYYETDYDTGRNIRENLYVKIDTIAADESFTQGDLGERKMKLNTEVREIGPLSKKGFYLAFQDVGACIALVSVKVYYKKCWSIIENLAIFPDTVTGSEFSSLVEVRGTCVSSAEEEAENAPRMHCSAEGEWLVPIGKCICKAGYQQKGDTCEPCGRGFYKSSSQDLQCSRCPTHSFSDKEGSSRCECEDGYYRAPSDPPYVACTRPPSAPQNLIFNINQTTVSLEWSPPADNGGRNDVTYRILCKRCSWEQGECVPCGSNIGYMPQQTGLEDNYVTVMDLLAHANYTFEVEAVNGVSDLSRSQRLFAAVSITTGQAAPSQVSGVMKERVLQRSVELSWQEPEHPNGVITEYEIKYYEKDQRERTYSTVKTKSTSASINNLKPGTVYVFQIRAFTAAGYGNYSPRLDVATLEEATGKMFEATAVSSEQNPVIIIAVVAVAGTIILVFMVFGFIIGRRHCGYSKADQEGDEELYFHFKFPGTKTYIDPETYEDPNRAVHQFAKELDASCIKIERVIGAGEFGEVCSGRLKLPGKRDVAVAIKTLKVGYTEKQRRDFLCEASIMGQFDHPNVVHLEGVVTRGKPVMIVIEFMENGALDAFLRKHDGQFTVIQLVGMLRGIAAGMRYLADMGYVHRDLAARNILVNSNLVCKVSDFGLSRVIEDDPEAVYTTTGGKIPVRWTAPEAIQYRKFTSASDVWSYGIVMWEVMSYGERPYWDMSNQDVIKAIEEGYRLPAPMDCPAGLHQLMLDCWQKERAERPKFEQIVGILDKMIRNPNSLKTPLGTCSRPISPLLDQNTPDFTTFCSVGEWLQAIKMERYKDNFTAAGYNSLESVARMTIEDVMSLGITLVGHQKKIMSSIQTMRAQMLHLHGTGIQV
Sequence of Proto-oncogene tyrosine-protein kinase Src (Homo sapiens) (P12931 2-536 limits assumed): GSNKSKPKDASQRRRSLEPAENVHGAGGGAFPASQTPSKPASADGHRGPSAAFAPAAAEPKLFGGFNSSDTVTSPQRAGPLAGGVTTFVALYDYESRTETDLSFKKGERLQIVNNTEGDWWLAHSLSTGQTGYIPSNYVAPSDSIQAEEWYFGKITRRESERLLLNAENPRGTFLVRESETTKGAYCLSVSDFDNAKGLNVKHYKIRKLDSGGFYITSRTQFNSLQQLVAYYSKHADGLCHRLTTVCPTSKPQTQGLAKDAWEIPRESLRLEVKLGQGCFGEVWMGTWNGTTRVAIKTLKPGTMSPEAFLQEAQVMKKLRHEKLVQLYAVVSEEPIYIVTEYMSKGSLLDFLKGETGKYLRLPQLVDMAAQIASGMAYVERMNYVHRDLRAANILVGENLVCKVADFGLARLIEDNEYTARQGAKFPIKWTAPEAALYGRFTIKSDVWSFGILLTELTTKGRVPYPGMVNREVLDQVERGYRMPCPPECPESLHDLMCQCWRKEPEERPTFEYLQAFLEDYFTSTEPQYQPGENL
Sequence of Epidermal growth factor receptor (Homo sapiens) (P00533 whole entry): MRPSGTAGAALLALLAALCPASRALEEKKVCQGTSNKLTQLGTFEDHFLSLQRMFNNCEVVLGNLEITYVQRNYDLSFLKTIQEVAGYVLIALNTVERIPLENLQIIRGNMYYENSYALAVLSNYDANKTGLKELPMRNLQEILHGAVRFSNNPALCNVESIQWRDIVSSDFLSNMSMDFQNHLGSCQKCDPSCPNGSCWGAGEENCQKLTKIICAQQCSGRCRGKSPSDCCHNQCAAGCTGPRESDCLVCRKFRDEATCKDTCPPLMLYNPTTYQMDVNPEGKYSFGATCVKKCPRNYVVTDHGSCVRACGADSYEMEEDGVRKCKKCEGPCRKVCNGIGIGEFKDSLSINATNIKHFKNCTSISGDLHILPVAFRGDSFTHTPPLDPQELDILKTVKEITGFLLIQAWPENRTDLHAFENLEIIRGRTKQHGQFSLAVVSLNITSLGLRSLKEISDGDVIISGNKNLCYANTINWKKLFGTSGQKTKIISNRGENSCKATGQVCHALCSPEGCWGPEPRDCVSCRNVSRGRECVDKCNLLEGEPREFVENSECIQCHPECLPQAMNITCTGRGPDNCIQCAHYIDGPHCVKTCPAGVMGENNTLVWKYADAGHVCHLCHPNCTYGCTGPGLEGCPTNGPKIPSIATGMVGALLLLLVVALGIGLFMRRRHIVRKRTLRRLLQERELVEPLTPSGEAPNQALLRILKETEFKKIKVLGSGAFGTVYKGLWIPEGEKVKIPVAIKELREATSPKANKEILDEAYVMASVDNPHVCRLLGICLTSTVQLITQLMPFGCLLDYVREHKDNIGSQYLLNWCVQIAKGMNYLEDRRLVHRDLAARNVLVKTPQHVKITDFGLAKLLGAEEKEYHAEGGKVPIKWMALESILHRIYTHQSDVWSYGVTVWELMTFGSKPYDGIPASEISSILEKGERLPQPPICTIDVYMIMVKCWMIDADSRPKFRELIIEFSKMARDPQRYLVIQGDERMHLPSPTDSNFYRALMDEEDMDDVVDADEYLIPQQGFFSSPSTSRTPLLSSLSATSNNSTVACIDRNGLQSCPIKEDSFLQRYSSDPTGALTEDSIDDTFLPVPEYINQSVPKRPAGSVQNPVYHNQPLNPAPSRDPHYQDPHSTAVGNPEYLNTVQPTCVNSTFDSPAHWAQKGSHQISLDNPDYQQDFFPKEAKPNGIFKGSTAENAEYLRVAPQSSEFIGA
Sequence of Receptor tyrosine-protein kinase erbB-2 (Homo sapiens) (P04626 whole entry): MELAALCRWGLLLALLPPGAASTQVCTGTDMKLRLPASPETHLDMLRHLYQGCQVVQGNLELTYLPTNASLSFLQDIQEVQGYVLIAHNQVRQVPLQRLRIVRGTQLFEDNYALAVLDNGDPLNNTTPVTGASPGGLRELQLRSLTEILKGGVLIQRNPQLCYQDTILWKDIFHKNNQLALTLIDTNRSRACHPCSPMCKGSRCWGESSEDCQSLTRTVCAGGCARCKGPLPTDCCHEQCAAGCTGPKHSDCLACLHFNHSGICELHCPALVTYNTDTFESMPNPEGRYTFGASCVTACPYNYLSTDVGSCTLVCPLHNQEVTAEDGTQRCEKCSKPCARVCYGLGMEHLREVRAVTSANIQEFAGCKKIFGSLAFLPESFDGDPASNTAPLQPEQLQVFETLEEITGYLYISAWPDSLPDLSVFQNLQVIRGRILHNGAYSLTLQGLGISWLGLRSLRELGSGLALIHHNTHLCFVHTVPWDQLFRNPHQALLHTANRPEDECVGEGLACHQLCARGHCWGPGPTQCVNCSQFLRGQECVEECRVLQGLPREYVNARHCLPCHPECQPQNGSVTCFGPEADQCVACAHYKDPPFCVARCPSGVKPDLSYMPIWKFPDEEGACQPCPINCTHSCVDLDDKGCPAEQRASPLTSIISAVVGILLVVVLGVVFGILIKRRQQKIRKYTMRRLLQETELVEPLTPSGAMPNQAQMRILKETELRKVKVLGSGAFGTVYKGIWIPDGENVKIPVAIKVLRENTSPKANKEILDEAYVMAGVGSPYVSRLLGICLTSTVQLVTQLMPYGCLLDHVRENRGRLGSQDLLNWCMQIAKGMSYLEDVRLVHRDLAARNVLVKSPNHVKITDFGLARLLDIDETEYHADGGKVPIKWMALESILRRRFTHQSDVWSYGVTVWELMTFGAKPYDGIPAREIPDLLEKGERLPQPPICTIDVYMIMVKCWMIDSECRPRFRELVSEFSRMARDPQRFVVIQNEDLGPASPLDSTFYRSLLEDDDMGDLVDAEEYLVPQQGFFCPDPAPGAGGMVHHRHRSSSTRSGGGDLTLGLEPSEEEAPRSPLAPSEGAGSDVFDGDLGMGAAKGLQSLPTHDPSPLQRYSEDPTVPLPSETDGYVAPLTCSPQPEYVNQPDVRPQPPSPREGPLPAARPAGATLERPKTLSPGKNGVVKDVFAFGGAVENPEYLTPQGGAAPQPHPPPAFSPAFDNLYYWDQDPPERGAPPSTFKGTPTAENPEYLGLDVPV
Sequence of Tyrosine-protein kinase Fyn (Homo sapiens) (P06241 2-537 limits assumed): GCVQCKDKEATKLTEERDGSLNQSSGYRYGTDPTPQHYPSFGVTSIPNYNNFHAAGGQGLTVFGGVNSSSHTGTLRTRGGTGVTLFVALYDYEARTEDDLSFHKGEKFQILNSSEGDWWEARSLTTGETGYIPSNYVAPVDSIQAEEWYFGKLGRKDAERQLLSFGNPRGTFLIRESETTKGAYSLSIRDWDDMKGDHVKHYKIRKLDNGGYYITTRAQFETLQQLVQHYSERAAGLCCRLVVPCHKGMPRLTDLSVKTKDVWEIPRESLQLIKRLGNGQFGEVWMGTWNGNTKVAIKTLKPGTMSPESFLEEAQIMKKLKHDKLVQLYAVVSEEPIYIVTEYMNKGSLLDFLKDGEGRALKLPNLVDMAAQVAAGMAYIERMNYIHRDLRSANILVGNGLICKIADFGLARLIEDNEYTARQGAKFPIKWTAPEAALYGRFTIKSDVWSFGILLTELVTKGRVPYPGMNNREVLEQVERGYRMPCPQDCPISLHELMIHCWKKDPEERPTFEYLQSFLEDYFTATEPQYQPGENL

Compound | inhibition [1] | inhibition [2] | inhibition [5] | inhibition [6] | inhibition [7] | inhibition [8] | inhibition [9] | inhibition [10] | inhibition [11] | EC50 [3] [µM] | Activity [4]
Cc1ccc(-n2cnc3cc(Nc4nnc(C)c5ccccc45)ccc32)cc1 | inactive | inactive | inactive | inactive | Active |  |  |  |  | 19 | Active
COc1ccc(C(=O)Nc2cc(-c3ccccc3)[nH]n2)cc1 |  |  |  |  |  | inactive | inactive | inactive | inactive | 18 | Active
Cc1ccc(-c2cc(NC(=O)c3ccc(F)cc3)[nH]n2)cc1 |  |  |  |  | Active | inactive | inactive | inactive | inactive | 23 | 

More lines, main results first:

inhibition [1] | inhibition [2] | inhibition [5] | inhibition [6] | inhibition [7] | inhibition [8] | inhibition [9] | inhibition [10] | inhibition [11] | Compound | EC50 [3] [µM] | Activity [4]
inactive | inactive | inactive | inactive | Active |  |  |  |  | Fc1ccc(-c2n[nH]cc2-c2ccncc2)cc1Cl | 16 | 
 |  |  |  | Active | inactive | inactive | inactive | inactive | Cc1cccc(C(=O)Nc2cc(-c3ccc(F)cc3)n[nH]2)c1 | 21 | 
